Among the data in ChEMBL document CHEMBL4145666, “In Search of Selectivity in Inhibition of ADAM10” (ACS Med Chem Lett, 2018) are Ki and inhibition values, retold here.

SMILES strings stand for the structures.

As a reminder, the Ki is a dissociation constant, usually derived from enzyme kinetics or from competition with a known ligand. Broadly, the inhibition is the share of the control response that was lost under treatment.

Experiment [1] addresses Macrophage metalloelastase (Homo sapiens, UniProt P39900). Description: Inhibition of recombinant human MMP12 catalytic domain using Mca-PLGL-DpaAR-NH2 as substrate by fluorescence spectrophotometric method. The method, boiled down:
(§1)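 Enzymes and their substrates were obtained as in earlier work, and inhibition was run by a previously reported protocol. Ki values were measured in triplicate.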

Another experiment has as its target Neutrophil collagenase (Homo sapiens, UniProt P22894). Description: Inhibition of recombinant human MMP8 catalytic domain (Phe99 to Gln269 residues) expressed in Escherichia coli using McaKPLGL-Dpa-AR-NH2 as substrate by fluorescence spectrophotometric method. Summed up: as §1
Experiment [2] has as its target T1, Disintegrin and metalloproteinase domain-containing protein 10 (Homo sapiens) (UniProt O14672).
T1 sequence (whole entry): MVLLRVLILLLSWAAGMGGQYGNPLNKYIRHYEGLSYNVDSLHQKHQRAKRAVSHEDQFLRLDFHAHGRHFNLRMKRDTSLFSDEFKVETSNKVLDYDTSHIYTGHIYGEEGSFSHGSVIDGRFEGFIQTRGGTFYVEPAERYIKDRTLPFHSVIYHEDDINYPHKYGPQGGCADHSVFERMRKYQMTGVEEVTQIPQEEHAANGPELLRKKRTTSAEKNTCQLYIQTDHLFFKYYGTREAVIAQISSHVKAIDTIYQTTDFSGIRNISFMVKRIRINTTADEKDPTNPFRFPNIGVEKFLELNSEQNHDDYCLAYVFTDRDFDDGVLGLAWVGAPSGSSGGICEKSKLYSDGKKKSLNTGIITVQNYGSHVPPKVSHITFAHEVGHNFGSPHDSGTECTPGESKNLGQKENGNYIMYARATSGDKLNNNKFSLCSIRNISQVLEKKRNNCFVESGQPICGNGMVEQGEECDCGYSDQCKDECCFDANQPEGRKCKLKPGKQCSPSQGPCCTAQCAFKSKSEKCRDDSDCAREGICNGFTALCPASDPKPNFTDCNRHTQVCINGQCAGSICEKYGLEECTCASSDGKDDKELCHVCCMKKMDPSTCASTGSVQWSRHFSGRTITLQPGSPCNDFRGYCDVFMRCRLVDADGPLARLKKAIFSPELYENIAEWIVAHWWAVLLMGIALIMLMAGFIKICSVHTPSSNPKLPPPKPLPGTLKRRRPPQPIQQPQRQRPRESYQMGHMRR
Put plainly: Inhibition of recombinant human C-terminal His10-tagged ADAM10 (Thr214 to Glu672 residues) expressed in baculovirus infected Sf21 cells at 10 uM using McaKPLGL-Dpa-AR-NH2 as substrate by fluorescence spectrophotometric method relative to control. The method, boiled down: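 Single inhibitor concentration of 10 μM, reported as percent inhibition. Enzymes and substrates as in earlier work, with inhibition run by a previously reported protocol.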

Experiment [3] has as its target Disintegrin and metalloproteinase domain-containing protein 17 (Homo sapiens, UniProt P78536). Description: Inhibition of recombinant human C-terminal His6-tagged ADAM17 (Arg215 to Asn671 residues) expressed in baculovirus infected Sf21 cells using Mca-PLAQAV-Dpa-RSSSR-NH2 as substrate by fluorescence spectrophotometric method. The method, boiled down: as §1

Sequence of Disintegrin and metalloproteinase domain-containing protein 17 (P78536 whole entry, the tested form may be a part): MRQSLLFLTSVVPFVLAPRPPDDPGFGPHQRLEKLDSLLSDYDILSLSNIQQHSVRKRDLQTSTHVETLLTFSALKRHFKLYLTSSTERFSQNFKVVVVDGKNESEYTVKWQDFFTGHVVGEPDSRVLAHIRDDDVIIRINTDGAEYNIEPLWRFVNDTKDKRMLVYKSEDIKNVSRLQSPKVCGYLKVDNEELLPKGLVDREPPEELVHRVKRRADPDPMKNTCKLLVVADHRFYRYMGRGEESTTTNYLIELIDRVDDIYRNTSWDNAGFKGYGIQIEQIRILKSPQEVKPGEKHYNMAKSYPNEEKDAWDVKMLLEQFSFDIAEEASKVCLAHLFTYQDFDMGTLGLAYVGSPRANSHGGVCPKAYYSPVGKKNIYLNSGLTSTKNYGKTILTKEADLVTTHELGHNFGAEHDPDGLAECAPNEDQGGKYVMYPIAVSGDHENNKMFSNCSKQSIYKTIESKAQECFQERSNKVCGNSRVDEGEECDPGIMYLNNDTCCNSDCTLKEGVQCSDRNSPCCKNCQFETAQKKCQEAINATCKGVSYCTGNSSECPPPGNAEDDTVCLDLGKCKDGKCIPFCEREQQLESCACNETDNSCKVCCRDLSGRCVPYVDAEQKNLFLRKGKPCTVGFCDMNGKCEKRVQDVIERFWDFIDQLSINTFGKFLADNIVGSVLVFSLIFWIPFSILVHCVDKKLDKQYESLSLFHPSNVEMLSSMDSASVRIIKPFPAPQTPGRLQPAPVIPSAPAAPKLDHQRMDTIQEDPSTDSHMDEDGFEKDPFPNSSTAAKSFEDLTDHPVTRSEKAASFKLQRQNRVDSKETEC
Sequence of Neutrophil collagenase (P22894 whole entry, the tested form may be a part): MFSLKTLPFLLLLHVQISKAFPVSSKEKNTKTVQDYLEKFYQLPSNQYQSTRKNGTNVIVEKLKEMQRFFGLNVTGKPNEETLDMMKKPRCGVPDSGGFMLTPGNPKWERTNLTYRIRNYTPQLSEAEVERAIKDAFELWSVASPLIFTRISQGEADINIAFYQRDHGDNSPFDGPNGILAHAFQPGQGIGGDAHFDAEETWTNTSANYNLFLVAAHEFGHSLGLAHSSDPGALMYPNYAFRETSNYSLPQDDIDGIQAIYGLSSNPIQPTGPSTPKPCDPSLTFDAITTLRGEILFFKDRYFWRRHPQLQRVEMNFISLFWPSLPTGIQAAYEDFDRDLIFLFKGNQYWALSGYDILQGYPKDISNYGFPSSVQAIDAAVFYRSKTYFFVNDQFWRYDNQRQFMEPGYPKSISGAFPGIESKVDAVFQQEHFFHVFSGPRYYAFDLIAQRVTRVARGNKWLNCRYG
Sequence of Macrophage metalloelastase (P39900 whole entry, the tested form may be a part): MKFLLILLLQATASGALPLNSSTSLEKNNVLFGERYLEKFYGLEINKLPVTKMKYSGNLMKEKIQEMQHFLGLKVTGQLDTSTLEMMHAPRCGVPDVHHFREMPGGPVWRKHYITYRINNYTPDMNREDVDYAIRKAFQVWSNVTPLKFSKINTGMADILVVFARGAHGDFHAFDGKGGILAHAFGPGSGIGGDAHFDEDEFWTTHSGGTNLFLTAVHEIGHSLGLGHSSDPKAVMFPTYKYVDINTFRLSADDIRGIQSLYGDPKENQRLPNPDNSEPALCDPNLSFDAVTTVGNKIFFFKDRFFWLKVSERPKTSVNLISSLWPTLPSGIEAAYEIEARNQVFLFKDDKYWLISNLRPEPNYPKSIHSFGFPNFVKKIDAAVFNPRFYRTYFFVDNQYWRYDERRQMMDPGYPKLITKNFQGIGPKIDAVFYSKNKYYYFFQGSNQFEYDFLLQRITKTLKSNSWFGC

As for `CN1CC2(CC2)C[C@H](C(=O)NO)[C@H]1C(=O)N1CCN(c2ccc(C(F)(F)F)cn2)CC1`, the Ki was 29.5 nM in experiment [1], 3.01 nM at Neutrophil collagenase and 61 nM in experiment [3]. Further, the inhibition in experiment [2] was 3%.
